From ChEMBL document CHEMBL1649166, “Relative contributions of the Candida albicans ABC transporters Cdr1p and Cdr2p to clinical azole resistance” (2009)
Values after ≈ are worked out from the molar mass of the structure shown.

Tests used:
Format in all cases: functional
Candida albicans [1] = assay: Antifungal activity against cdr2/cdr2 deficient Candida albicans STY7 after 48 hrs; conditions: STY7, 48 h
Procedure, shortened: (§1)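 Liquid microtiter broth assay in YPD, cells incubated 48 h at 30°C with drug (e.g. FLC 0.2–200 µg/ml; KTC 0.001–1.2 µg/ml). Growth read as OD620 and expressed relative to drug-free growth of the same strain. MIC50 taken as the first concentration reducing growth by 50%. Mean of three independent experiments, each in duplicate.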

Candida albicans [2] = assay: Ratio of MIC50 for Candida albicans 5674 to MIC50 for cdr1/cdr1/cdr2/cdr2 deficient Candida albicans STY31
Procedure, shortened: (§2)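 Ratios use MIC50s from the YPD liquid microtiter assay (48 h, 30°C, OD620 growth relative to drug-free control). MIC50 is the first concentration giving a 50% growth reduction, as the mean of three independent experiments in duplicate. The MIC50 of one strain is divided by that of the other.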

Candida albicans [3] = assay: Ratio of MIC50 for Candida albicans 5674 to MIC50 for Candida albicans STY47 expressing cdr2 gene; procedure, shortened: as §2
Candida albicans [4] = assay: Antifungal activity against tac1/tac1 deficient Candida albicans SZY31 after 48 hrs; conditions: SZY31, 48 h; procedure, shortened: as §1
Candida albicans [5] = assay: Antifungal activity against cdr1/cdr1 deficient Candida albicans STY19 after 48 hrs; conditions: STY19, 48 h; procedure, shortened: as §1
Candida albicans [6] = assay: Ratio of MIC50 for Candida albicans 5674 to MIC50 for cdr1/cdr1 deficient Candida albicans STY19; procedure, shortened: as §2
Candida albicans [7] = assay: Antifungal activity against cdr1/cdr1/cdr2/cdr2 deficient Candida albicans STY31 after 48 hrs; conditions: STY31, 48 h; procedure, shortened: as §1
Candida albicans [8] = assay: Antifungal activity against Candida albicans STY47 expressing cdr2 gene after 48 hrs; conditions: STY47, 48 h; procedure, shortened: as §1
Candida albicans [9] = assay: Antifungal activity against azole-resistant Candida albicans 5674 after 48 hrs; conditions: Candida albicans, 5674, 48 h; procedure, shortened: as §1
Candida albicans [10] = assay: Antifungal activity against azole-susceptible Candida albicans 5457 after 48 hrs; conditions: Candida albicans, 5457, 48 h; procedure, shortened: as §1
Candida albicans [11] = assay: Ratio of MIC50 for Candida albicans 5674 to MIC50 for cdr2/cdr2 deficient Candida albicans STY7; procedure, shortened: as §2
Candida albicans [12] = assay: Ratio of MIC50 for Candida albicans 5674 to MIC50 for tac1/tac1 deficient Candida albicans SZY31; procedure, shortened: as §2
Candida albicans [13] = assay: Ratio of MIC50 for cdr1/cdr1 deficient Candida albicans STY19 to MIC50 for cdr1/cdr1/cdr2/cdr2 deficient Candida albicans STY31; procedure, shortened: as §2

Compound: OC(Cn1cncn1)(Cn1cncn1)c1ccc(F)cc1F [FLUCONAZOLE]
- MIC50 (Candida albicans [1]): 100 µg/mL (≈ 327 µM)
- Ratio (Candida albicans [2]): 375
- Ratio (Candida albicans [3]): 16
- MIC50 (Candida albicans [4]): 6.2 µg/mL (≈ 20.2 µM)
- MIC50 (Candida albicans [5]): 25 µg/mL (≈ 81.6 µM)
- Ratio (Candida albicans [6]): 6
- MIC50 (Candida albicans [7]): 0.4 µg/mL (≈ 1.31 µM)
- MIC50 (Candida albicans [8]): 6.3 µg/mL (≈ 20.6 µM)
- MIC50 (Candida albicans [9]): 150 µg/mL (≈ 490 µM)
- MIC50 (Candida albicans [10]): 3.1 µg/mL (≈ 10.1 µM)
- Ratio (Candida albicans [11]): 1.5

Compound: CCC(C)n1ncn(-c2ccc(N3CCN(c4ccc(OCC5COC(Cn6cncn6)(c6ccc(Cl)cc6Cl)O5)cc4)CC3)cc2)c1=O (stereo unspecified) [ITRACONAZOLE]
- MIC50 (Candida albicans [1]): 0.2 µg/mL (≈ 0.283 µM)
- Ratio (Candida albicans [2]): 500
- MIC50 (Candida albicans [4]): 0.0063 µg/mL (≈ 0.00893 µM)
- MIC50 (Candida albicans [5]): 0.025 µg/mL (≈ 0.0354 µM)
- Ratio (Candida albicans [6]): 8
- MIC50 (Candida albicans [7]): 0.0004 µg/mL (≈ 0.000567 µM)
- MIC50 (Candida albicans [9]): 0.2 µg/mL (≈ 0.283 µM)
- MIC50 (Candida albicans [10]): 0.0125 µg/mL (≈ 0.0177 µM)
- Ratio (Candida albicans [11]): 1

Compound: CC/N=c1\cc2oc3cc(NCC)c(C)cc3c(-c3ccccc3C(=O)OCC)c-2cc1C.Cl [RHODAMINE 6G HYDROCHLORIDE]
- MIC50 (Candida albicans [1]): 16 µg/mL
- MIC50 (Candida albicans [4]): 2 µg/mL
- MIC50 (Candida albicans [5]): 8 µg/mL
- MIC50 (Candida albicans [7]): 8 µg/mL
- MIC50 (Candida albicans [9]): 16 µg/mL
- MIC50 (Candida albicans [10]): 8 µg/mL

Compound: OCCN1CCN(CCCN2c3ccccc3Sc3ccc(C(F)(F)F)cc32)CC1 [FLUPHENAZINE]
- MIC50 (Candida albicans [1]): 75 µg/mL (≈ 171 µM)
- Ratio (Candida albicans [12]): 2
- Ratio (Candida albicans [13]): 2
- MIC50 (Candida albicans [4]): 38 µg/mL (≈ 86.9 µM)
- MIC50 (Candida albicans [5]): 50 µg/mL (≈ 114 µM)
- Ratio (Candida albicans [6]): 1.5
- MIC50 (Candida albicans [7]): 25 µg/mL (≈ 57.1 µM)
- MIC50 (Candida albicans [9]): 75 µg/mL (≈ 171 µM)
- MIC50 (Candida albicans [10]): 75 µg/mL (≈ 171 µM)
- Ratio (Candida albicans [11]): 1

Compound: C[C@@H]1[C@H](O)[C@@H](C)/C=C/C=C/C=C/C=C/C=C/C=C/C=C/[C@H](O[C@@H]2O[C@H](C)[C@@H](O)[C@H](N)[C@@H]2O)C[C@@H]2O[C@](O)(C[C@@H](O)C[C@@H](O)[C@H](O)CC[C@@H](O)C[C@@H](O)CC(=O)O[C@H]1C)C[C@H](O)[C@H]2C(=O)O [AMPHOTERICIN B]
- MIC50 (Candida albicans [1]): 2 µg/mL (≈ 2.16 µM)
- MIC50 (Candida albicans [4]): 1 µg/mL (≈ 1.08 µM)
- MIC50 (Candida albicans [5]): 2 µg/mL (≈ 2.16 µM)
- MIC50 (Candida albicans [7]): 2 µg/mL (≈ 2.16 µM)
- MIC50 (Candida albicans [9]): 2 µg/mL (≈ 2.16 µM)
- MIC50 (Candida albicans [10]): 1 µg/mL (≈ 1.08 µM)

Compound: CC(=O)N1CCN(c2ccc(OCC3COC(Cn4ccnc4)(c4ccc(Cl)cc4Cl)O3)cc2)CC1 (stereo unspecified) [KETOCONAZOLE]
- MIC50 (Candida albicans [1]): 0.4 µg/mL (≈ 0.753 µM)
- Ratio (Candida albicans [2]): 300
- MIC50 (Candida albicans [4]): 0.009 µg/mL (≈ 0.0169 µM)
- MIC50 (Candida albicans [5]): 0.15 µg/mL (≈ 0.282 µM)
- Ratio (Candida albicans [6]): 4
- MIC50 (Candida albicans [7]): 0.002 µg/mL (≈ 0.00376 µM)
- MIC50 (Candida albicans [9]): 0.6 µg/mL (≈ 1.13 µM)
- MIC50 (Candida albicans [10]): 0.018 µg/mL (≈ 0.0339 µM)
- Ratio (Candida albicans [11]): 1.5
